procasp7 counter: procaspase-7 activators, primary screen, counter-screen for procaspase-3 activator project, biochemical, absorbance, HTS, human; AID 463210, 2010; activation, % at 8.5 µM; recombinant procaspase-7, Ac-DEVD-pNA absorbance 405 nm; D23A/D198A/D206A triple mutant, cannot self-cleave; scale: DMSO 0, 5 µM enzyme 100; Caspase-7 (Homo sapiens), P55210; 330,000 compounds, 0.093% hits;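 active means percent activation above the screen-wide mean plus 3 SD, cut at about 25% in these data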
Target sequence (P55210 whole entry D23A/D198A/D206A): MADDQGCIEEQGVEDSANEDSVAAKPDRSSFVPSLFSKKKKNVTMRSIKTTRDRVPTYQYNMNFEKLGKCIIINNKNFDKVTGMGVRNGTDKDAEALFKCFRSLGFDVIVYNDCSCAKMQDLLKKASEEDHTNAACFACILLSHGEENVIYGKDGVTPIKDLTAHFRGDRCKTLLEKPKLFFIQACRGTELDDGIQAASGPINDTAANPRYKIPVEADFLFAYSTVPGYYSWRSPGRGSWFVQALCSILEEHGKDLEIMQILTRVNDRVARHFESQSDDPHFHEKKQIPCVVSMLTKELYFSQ
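System: Uncleavable procaspase-7 mutant enzyme; Amount: 2 µM procaspase-7 mutant as dispensed; Schedule: 1 h compound preincubation, 2 h substrate cleavage, 25 °C; Measured by: 405 nm absorbance of p-nitroaniline; Evaluation: percent activation from buffer-corrected 0–120 min absorbance change; Control set: low DMSO alone, high DMSO plus 5 µM PC-7.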
CHT PAM: CHT positive allosteric modulators, primary screen, cell-based, membrane potential dye, choline EC20; 310,000 compounds, 0.49% hits; AID 488977, 2010; B-score at 10 µM; High affinity choline transporter 1 (Homo sapiens), Q9GZV3; CHT-expressing cells; hits give high values; LV-AA mutant CHT in HEK293 cells;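 active means initial fluorescence not abnormally high and integrated response B-score, plate-corrected, over 3 SD above library mean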
CHT inh: inhibitors of human choline transporter CHT | CHT-expressing cells, membrane potential dye, choline response; hits give low values | B-score at 10 µM | 310,000 compounds, 0.86% hits | AID 488975, 2010;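 active means B-score over 3 SD under the library average, and starting fluorescence ratio not unusually high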;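 further: choline stimulus applied at its EC90 after an EC20 pre-addition; B-score computed on integrated fluorescence ratio after choline addition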
procasp3 activ: activators of human procaspase-3 D3A mutant, primary screen, biochemical, absorbance, PC-3 D3A mutant, single concentration; recombinant procaspase-3 D3A, Ac-DEVD-pNA absorbance 405 nm; activation, % at 8.5 µM; 330,000 compounds, 0.11% hits; AID 463141, 2010;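 active means activation above the mean of all tested compounds plus 3 SD, cut at about 21% in these data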
Target sequence (P42574 whole entry D9A/D28A/D175A): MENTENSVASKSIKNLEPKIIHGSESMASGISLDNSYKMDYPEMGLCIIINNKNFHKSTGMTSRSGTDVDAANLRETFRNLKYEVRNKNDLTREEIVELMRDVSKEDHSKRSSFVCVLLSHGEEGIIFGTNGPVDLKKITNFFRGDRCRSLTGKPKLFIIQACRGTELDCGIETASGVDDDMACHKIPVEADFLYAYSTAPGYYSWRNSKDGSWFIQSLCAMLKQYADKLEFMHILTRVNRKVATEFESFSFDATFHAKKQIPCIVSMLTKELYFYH
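Test system: Procaspase-3 D3A mutant; medium: Zinc-free HEPES/NaCl buffer with 0.01% Triton X-100 at pH 7.4; reagent: DEVD-pNA substrate; doses: one concentration, 8.5 µM nominal, 0.8% DMSO; times: 1 h preincubation plus 2 h reaction at 25 °C; signal: Epi-absorbance at 405 nm of released p-nitroaniline, 0 and 120 min; replicates: singlicate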
CHT block conf: CHT inhibitors, confirmation, cell-based, membrane potential dye, duplicate; AID 493221, 2011; 2,400 compounds, 70% hits; CHT activity remaining % of control (hits give low values), % at 10 µM; shares compounds with CHT inh; CHT-expressing cells, choline membrane potential dye; LV-to-AA substituted CHT, HEK293 cells;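 active means choline transporter activity left, mean of duplicates at 10 µM, below buffer-only control mean minus 3 SD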;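 further: depolarization triggered by choline at its EC90 following an EC20 pre-addition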
HEK293 CHT ctr: membrane potential effects in parental HEK293, counter-screen for CHT inhibitor project, cell-based, membrane potential dye; shares compounds with CHT inh; choline response; active = decrease or increase beyond buffer ±3SD; membrane potential ratio readout (active if shifted either direction beyond buffer ±3SD; no single direction) at 10 µM; 2,400 compounds, 4% hits;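 further: parental cells lack the transporter so any hit is non-specific; ratio is peak minus trough fluorescence over baseline after EC90 choline challenge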
Of the large screens only hits and unclear results are named; the others gave an inactive call (follow-up assays come after a bar, where shown). Compounds with a hit are over-represented: about 1.3% of the library has one in this group of screens.

CSc1ncccc1C(=O)NC1CCCc2c1cnn2-c1ccc(C)c(C)c1 (stereo not given)	none
COc1ccc(CNC(=O)CN(C(=O)Cn2nnc(-c3ccccc3F)n2)c2ccc(C)cc2)cc1	CHT inh -5.2 | CHT block conf inactive | HEK293 CHT ctr inactive
CCOC(=O)c1ccc(NC(=S)NNC(=O)C2(C)CC2(Cl)Cl)cc1 (stereo not given)	CHT inh -6.7 | CHT block conf inactive | HEK293 CHT ctr inactive
O=C(O)CC1(CC(=O)Nc2cccc(C(=O)O)c2)CCCC1	none
CN(C)S(=O)(=O)N1CCN(S(=O)(=O)c2ccc3ccccc3c2)CC1	none
Cn1c2ccccc2c2cnn(CC(=O)NCCCN3CCN(c4ccccc4F)CC3)c(=O)c21	CHT inh -5.5 | CHT block conf inactive | HEK293 CHT ctr inactive
CCc1c(C)nc(N)c(C#N)c1-c1ccccc1	none
Cc1ccc(S(=O)(=O)c2nc(S(=O)(=O)c3ccc(C)cc3)c(N3CCN(CCO)CC3)s2)cc1	none
CC1=C(C(=O)NC(C)C)C2(CCC(C)CC2)OC1=O (stereo not given)	CHT inh -6.24 | CHT block conf 65.7% | HEK293 CHT ctr inactive
O=C(CN1CCN(Cc2ccccc2Cl)C1=O)NC1CCCCCCC1	CHT inh -5.16 | CHT block conf inactive | HEK293 CHT ctr inactive
CC1CCN(S(=O)(=O)c2ccc3c(c2)c(=O)c(C(=O)NC2CCCC2)cn3C)CC1	CHT inh -7.3 | CHT block conf 52% | HEK293 CHT ctr inactive
CCOc1ccc(C2NC(=O)c3sc(=S)n(-c4ccccc4)c3N2)cc1 (stereo not given)	CHT inh -4.9 | CHT block conf inactive | HEK293 CHT ctr inactive
O=C(CC(c1ccccc1)c1ccccc1)Nc1ccncc1	CHT inh -5.9 | CHT block conf 56% | HEK293 CHT ctr inactive
CN(C)c1nccc(Nc2ccccc2)c1C#N	none
Cc1cc(Cl)ccc1OC(C)C(=O)NCCCCc1ccccc1 (stereo not given)	none
CCOC(=O)c1cc(CC)sc1NC(=O)COc1ccc2c(C)cc(=O)oc2c1	CHT inh -7.3 | CHT block conf inactive | HEK293 CHT ctr inactive
COc1ccc(C(=O)Nc2cccc3c2CCCC3)c(OC)c1	none
Cc1ccc(NC(=O)COC(=O)CN2C(=O)COc3ccccc32)cc1	CHT inh -5 | CHT block conf 43% | HEK293 CHT ctr inactive
Cn1c(CN2CCN(CCO)CC2)c(C#N)c2ccccc21	CHT inh -5.3 | CHT block conf 41% | HEK293 CHT ctr inactive
Cc1nnc(Nc2ccc(C(=O)NCCO)cc2)c2ccccc12	none
NCCCn1c(C(=O)c2ccc(Cl)cc2)c2ccc(C(F)(F)F)cc2[n+]1[O-]	CHT inh -5.1 | CHT block conf 31% | HEK293 CHT ctr 2.2
CCCC(=O)Oc1ccc(C2NC(=O)c3ccccc3O2)cc1 (stereo not given)	none
CC(C)c1cccc(C2=CC(=O)C[C@H](c3ccc4c(c3)OCO4)C2)c1	none (no result: CHT PAM, CHT inh)
O=C(NCc1ccccc1)c1onc(CS(=O)(=O)c2ccccn2)c1C(=O)NCc1ccccc1	none
COc1ccc(C2NC(=O)c3sc(=S)n(-c4ccccc4)c3N2)cc1 (stereo not given)	none
c1ccc(NC2=Nc3cccc4cccc2c34)cc1	none
CCOC(=O)C1CCN(c2c(NCCC(C)C)c(=O)c2=O)CC1	CHT inh -6.43 | CHT block conf inactive | HEK293 CHT ctr inactive
CN(Cc1ccccc1)c1nc(N)nc(Cl)c1C=O	CHT inh -5.5 | CHT block conf 33% | HEK293 CHT ctr inactive
NC(=O)CC(NC(=O)c1ccc(Br)cc1)c1ccc(N2CCN(c3ccccc3)CC2)c([N+](=O)[O-])c1 (stereo not given)	none
O=C(CN1CCN(S(=O)(=O)/C=C/c2ccccc2)CC1)NCC(F)(F)F	none
C[C@H](CO)N1C[C@H](C)[C@@H](CN(C)S(C)(=O)=O)Oc2ccc(NC(=O)Cn3cnnn3)cc2C1=O	none (no result: CHT PAM, CHT inh)
O=C(Nc1cccc(S(=O)(=O)N2CCCCC2)c1)c1ccccc1NS(=O)(=O)c1ccc(F)cc1	none
COc1ccc2ccc(OCC(=O)Nc3cc(C)on3)cc2c1	none (no result: CHT PAM, CHT inh)
COc1cccc(/C=N/Nc2cc(Cl)nc(C)n2)c1O	CHT inh -6.39 | CHT block conf inactive | HEK293 CHT ctr inactive
COc1ccc2[nH]c3c(c2c1)CCN1C(=O)C(CC(=O)NCCCN(C)C)C[C@H](C(=O)N2CCCCC2)[C@@]31C (stereo not given in full)	none (no result: CHT PAM, CHT inh)
CC(NC(=O)/C=C/c1ccccc1)c1ccccc1 (stereo not given)	CHT inh -5.4 | CHT block conf inactive | HEK293 CHT ctr inactive
Cc1ccnn1CCC(=O)N1CCCC(Nc2ccc(F)c(F)c2)C1 (stereo not given)	none
CCn1cc(C(=O)N2CCCCC2)c(=O)c2cc(S(=O)(=O)N3CCC(C)CC3)ccc21	CHT inh -6.2 | CHT block conf 34% | HEK293 CHT ctr inactive
CC(=O)NC(Cc1cccc(F)c1)C(=O)NC1CCN(C(=O)c2cccc(C)c2)CC1 (stereo not given)	CHT inh -7.8 | CHT block conf inactive | HEK293 CHT ctr inactive
Cc1ccc(S(=O)(=O)NC2=C(N3CCN(Cc4ccccc4)CC3)C(=O)c3ccccc3C2=O)cc1	CHT inh -5.5 | CHT block conf 71% | HEK293 CHT ctr inactive
CCOC(=O)C(C)Sc1nnc(NC(=O)c2cccc([N+](=O)[O-])c2C)s1 (stereo not given)	CHT inh -5.16 | CHT block conf 51.6% | HEK293 CHT ctr inactive
CCN1CCc2c(sc(NC(=O)Cc3ccccc3)c2C(=O)OC)C1	none
CC(C)N(Cc1ccccc1)C(=O)COC(=O)c1cc[n+]([O-])cc1	none (no result: CHT PAM, CHT inh)
Cn1c(C(=O)O)c(CC(=O)Nc2ccccc2F)c2ccccc21	none
Cc1c2cnn(CC(=O)NCCCN3CCCCC3)c(=O)c2c(C)n1Cc1ccccc1	none
CCN(CC(=O)NCc1ccc(F)cc1)C(=O)c1ccc(C(=O)c2ccccc2)cc1	CHT inh -5.75 | CHT block conf inactive | HEK293 CHT ctr inactive
CCCc1cc(NCCN(C)C)n2c(nc3ccccc32)c1C#N	CHT inh -6.06 | CHT block conf 50.8% | HEK293 CHT ctr inactive
Cc1sc2ncnc(NCc3cccs3)c2c1C	none
O=C(CN(C(=O)c1csnn1)c1ccccc1F)NC1CCCCC1	none

Bioassay records (PubChem BioAssay)
